Experimental findings from ChEMBL document CHEMBL1765040, “Synthesis and antiviral activity of N9-[3-fluoro-2-(phosphonomethoxy)propyl] analogues derived from N6-substituted adenines and 2,6-diaminopurines” (Bioorg Med Chem, 2011) are described below.

Each structure is given as a SMILES string. pEC50: −log10 of the molar value. Activity calls are given as the source filed them. The calls are words filed in the database; no cut-off is given here.

Data set [1] in a line: Cytotoxicity against human CEM cells assessed as minimum concentration required for morphological alteration by microscopic analysis. The class given is cell-based, CCRF-CEM.
Data set [2] is described as follows: Cytotoxicity against human CEM cells assessed as inhibition of cell proliferation after 72 hrs by coulter counter analysis. The class given is cell-based, CCRF-CEM. The method in brief: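 CEM cells, (5–7.5) × 10^4 per well, with test compound, grown 72 h at 37 °C in humidified CO2 atmosphere; cells counted by Coulter counter. IC50 is the concentration inhibiting proliferation by 50%.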

In data set [3] the test system is Moloney murine sarcoma virus. The data set can be described thus: Antiviral against Moloney murine sarcoma virus infected in mouse C3H/3T3 cells assessed as inhibition of virus-induced cell transformation after 6 days post infection by microscopic analysis. The class given is functional, organism-based. The following applies: C3H/3T3, 144 h. The method in brief: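 Murine embryo fibroblast C3H/3T3 monolayers infected with 75 focus-forming units of MSV, with test compound; transformation examined microscopically at day 6 postinfection. EC50 is the concentration inhibiting MSV-induced transformation by 50%.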

Data set [4] concerns Human immunodeficiency virus 1. The data set can be described thus: Antiviral activity against HIV1 3B infected in human CEM cells assessed as inhibition of virus-induced syncytium formation after 4 to 5 days by microscopic analysis. In kind it is functional, organism-based. The following applies: Human immunodeficiency virus 1, 3B, CCRF-CEM. The method in brief: (§1)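 CEM cells (~3 × 10^5 cells/mL) infected with 100 CCID50 per mL of HIV-1(IIIB) or HIV-2(ROD), with compound dilutions; 4–5 days at 37 °C, humidified CO2 atmosphere. Giant (syncytium) cell formation scored microscopically; EC50 is the concentration inhibiting giant cell formation by 50%.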

The test system of data set [5] is Human immunodeficiency virus 2. As to the kind of experiment: Antiviral activity against HIV2 ROD infected in human CEM cells assessed as inhibition of virus-induced syncytium formation after 4 to 5 days by microscopic analysis. The conditions noted are these: Human immunodeficiency virus 2, ISOLATE ROD, CCRF-CEM. The class given is functional, organism-based. The method in brief: as §1

In data set [6] the target is N6-methyl-AMP deaminase, ADAL (Homo sapiens) (UniProt Q6DHV7). As to the kind of experiment: Activity at human recombinant N6-methyl-AMP deaminase assessed as reaction rate after 60 mins by HPLC analysis.
Data set [7] concerns Human immunodeficiency virus 1. The data set can be described thus: Antiviral activity against HIV1 infected in human MT4 cells assessed as inhibition of virus-induced cytopathicity. The following applies: Human immunodeficiency virus 1, MT4. The class given is functional, organism-based.
Data set [8] can be described thus: Cytotoxicity against human MT4 cells. In kind it is cell-based.

Sequence of N6-methyl-AMP deaminase, ADAL (Homo sapiens) (Q6DHV7 whole entry, looked up): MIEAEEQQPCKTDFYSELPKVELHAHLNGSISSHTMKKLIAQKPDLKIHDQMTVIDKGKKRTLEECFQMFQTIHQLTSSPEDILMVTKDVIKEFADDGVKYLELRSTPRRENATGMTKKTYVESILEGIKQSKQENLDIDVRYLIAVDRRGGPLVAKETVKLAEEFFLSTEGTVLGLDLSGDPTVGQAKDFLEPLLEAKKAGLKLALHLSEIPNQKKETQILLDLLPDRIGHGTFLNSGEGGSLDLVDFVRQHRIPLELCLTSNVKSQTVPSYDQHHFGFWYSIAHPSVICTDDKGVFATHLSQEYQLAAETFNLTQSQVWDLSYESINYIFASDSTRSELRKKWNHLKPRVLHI

With `CN(C)CCNc1nc(N)nc2c1ncn2C[C@@H](CF)OCP(=O)(O)O`, the MCC in data set [1] was above 100 µM. In data set [2], the CC50 at 72 h was above 100 µM. Besides, the pEC50 in data set [3], in data set [4] and in data set [5] was below 4.00 throughout.
In the case of `C[C@H](Cn1cnc2c(N)ncnc21)OCP(=O)(O)O` [TENOFOVIR ANHYDROUS], the MCC in data set [1] is above 100 µM. The CC50 at 72 h in data set [2] was above 250 µM. The pEC50 in data set [4] is 5.34; in data set [5], 5.49.
As for `CCCNc1nc(N)nc2c1ncn2C[C@@H](CF)OCP(=O)(O)O`, in data set [6], the result was inactive. In addition, the MCC in data set [1] is at least 100 µM. In addition, the CC50 at 72 h in data set [2] is above 276 µM. The results for the pEC50 in data set [3], in data set [4] and in data set [5] were below 4.00, below 3.56 and below 3.56, respectively.
For the compound `Nc1ncnc2c1ncn2CCOCP(=O)(O)O` [ADEFOVIR], in data set [1], the MCC was at least 100 µM. Besides, the CC50 at 72 h in data set [2] is at least 250 µM. In addition, the results for the pEC50 in data set [3], in data set [4] and in data set [5] were 5.68, 5.13 and 5.15, respectively.
With `Nc1nc(N2CCCC2)c2ncn(C[C@H](CF)OCP(=O)(O)O)c2n1`, the MCC in data set [1] was above 100 µM. Moreover, the CC50 at 72 h in data set [2] is above 100 µM. Also, the negative logarithm of the EC50 (pEC50) in data set [3], in data set [4] and in data set [5] was below 4.00 each time.
For the compound `CCN(CC)c1nc(N)nc2c1ncn2C[C@H](CF)OCP(=O)(O)O`, the MCC in data set [1] was above 100 µM. Moreover, the CC50 at 72 h in data set [2] is above 100 µM. For the same compound, the pEC50 in data set [3], in data set [4] and in data set [5] was below 4.00 each time.
As to `C=CCNc1nc(N)nc2c1ncn2C[C@@H](CF)OCP(=O)(O)O`, the outcome in data set [6] was inactive. For the same compound, the MCC in data set [1] was above 100 µM. The CC50 at 72 h in data set [2] was above 247 µM. The pEC50 is below 4.00 in data set [3], below 3.61 in data set [4] and below 3.61 in data set [5].
In the case of `Nc1nc(N)c2ncn(C[C@@H](CF)OCP(=O)(O)O)c2n1`, in data set [7], the pEC50 is 4.82. The CC50 in data set [8] is above 300 µM.
Taken in the same sequence, the figures for `Nc1nc(O)c2ncn(C[C@@H](CF)OCP(=O)(O)O)c2n1` were 5.41 and 103 µM.
Regarding `CN(C)CCNc1nc(N)nc2c1ncn2C[C@H](CF)OCP(=O)(O)O`, in data set [2], the CC50 at 72 h was above 53 µM. Further, the pEC50 in data set [4] was below 4.28.
As for `COCCNc1nc(N)nc2c1ncn2C[C@@H](CF)OCP(=O)(O)O`, the MCC in data set [1] is above 100 µM. In data set [2], the CC50 at 72 h was above 100 µM. Besides, the pEC50 in data set [3], in data set [4] and in data set [5] was below 4.00 in each case.
As to `Nc1nc(N)c2ncn(C[C@H](CF)OCP(=O)(O)O)c2n1`, the negative logarithm of the EC50 (pEC50) in data set [7] was 5.37. This compound also registered a CC50 in data set [8] above 300 µM.
On to `Nc1nc(NC2CC2)c2ncn(C[C@@H](CF)OCP(=O)(O)O)c2n1`, for which, in data set [6], the Activity is 1.98 nmol/min/mg. Besides, the MCC in data set [1] is above 100 µM. Also, in data set [2], the CC50 at 72 h is above 278 µM. The pEC50 in data set [3] is 5.16; in data set [4] it was 4.59; in data set [5], 4.95.
As to `C=CCNc1nc(N)nc2c1ncn2C[C@H](CF)OCP(=O)(O)O`, the Activity in data set [6] was found to be 5.64 nmol/min/mg. For the same compound, the MCC in data set [1] was above 100 µM. For the same compound, the CC50 at 72 h in data set [2] is above 278 µM. Also, the results for the pEC50 in data set [3], in data set [4] and in data set [5] were 4.16, 4.74 and 4.44, respectively.
Regarding `Nc1nc(O)c2ncn(C[C@H](CF)OCP(=O)(O)O)c2n1`, the pEC50 in data set [7] was 5.23. Besides, in data set [8], the CC50 was above 300 µM.
As for `CN(C)c1nc(N)nc2c1ncn2C[C@H](CF)OCP(=O)(O)O`, the Activity in data set [6] came to 23.6 nmol/min/mg. In data set [1], the MCC is at least 100 µM. For the same compound, the CC50 at 72 h in data set [2] is above 287 µM. The pEC50 was below 4.70 in data set [3], 4.29 in data set [4] and 3.99 in data set [5].
With `CN(C)c1nc(N)nc2c1ncn2C[C@@H](CF)OCP(=O)(O)O`, in data set [6], the Activity was determined as 8.07 nmol/min/mg. In data set [1], the MCC was above 100 µM. Moreover, the CC50 at 72 h in data set [2] is above 255 µM. The pEC50 was 4.35 in data set [3], below 3.59 in data set [4] and 3.94 in data set [5].
As to `COCCNc1nc(N)nc2c1ncn2C[C@H](CF)OCP(=O)(O)O`, in data set [1], the MCC was above 100 µM. In addition, the CC50 at 72 h in data set [2] was above 100 µM. Further, the negative-log EC50 (pEC50) in data set [3], in data set [4] and in data set [5] was below 4.00 in each case.
As to `Nc1nc(NC2CC2)c2ncn(C[C@H](CF)OCP(=O)(O)O)c2n1`, in data set [6], the Activity amounted to 64.5 nmol/min/mg. For the same compound, the MCC in data set [1] was above 100 µM. Further, the CC50 at 72 h in data set [2] is above 278 µM. Besides, the pEC50 is 4.30 in data set [3], 4.85 in data set [4] and 4.64 in data set [5].
As for `CCN(CC)c1nc(N)nc2c1ncn2C[C@@H](CF)OCP(=O)(O)O`, the MCC in data set [1] was above 100 µM. Moreover, in data set [2], the CC50 at 72 h is above 100 µM. For the same compound, the pEC50 in data set [3], in data set [4] and in data set [5] was below 4.00 each time.
For the compound `Nc1nc(N2CCCC2)c2ncn(C[C@@H](CF)OCP(=O)(O)O)c2n1`, the MCC in data set [1] is at least 100 µM. Further, in data set [2], the CC50 at 72 h is above 100 µM. The pEC50 was below 4.70 in data set [3], below 4.00 in data set [4] and below 4.00 in data set [5].
With `CCCNc1nc(N)nc2c1ncn2C[C@H](CF)OCP(=O)(O)O`, the Activity in data set [6] came out at 4.17 nmol/min/mg. For the same compound, the MCC in data set [1] is above 100 µM. For the same compound, the CC50 at 72 h in data set [2] was above 276 µM. Moreover, the pEC50 in data set [3] was below 4.00; in data set [4] it was 4.38; in data set [5], 4.65.
